Results from PMC5407101 (Pharmacognosy Magazine, 2017).
Blank lines part the entries; values can stand above or below the molecule they belong to.

How the values were obtained:
Assay type in all cases: in vitro ADME
[1] = system: UDP-glucuronosyltransferases (UGTs) in rat kidneys microsomes; experiment: Kinetic analysis for p-NP glucuronidation in RKM
How it was run: (§1)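 RLM or RKM (5 mg mL–1) was pre-treated on ice for 5 min with Triton X-100 (0.25 v/v % RLM; 0.125 v/v % RKM). Incubation was in Tris-HCl pH 7.4 with MgCl2, at seven p-NP levels (0-3,000 µM), started with UDPGA, 37°C for 30 min. The reaction was stopped with TCA and alkalinised with NaOH, and read at 405 nm. Glucuronidated p-NP was taken as blank minus unreacted, per protein and time. Km and Vmax came from a Michaelis-Menten fit.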

[2] = system: UDP-glucuronosyltransferases (UGTs) in rat liver microsomes; experiment: Kinetic analysis for p-NP glucuronidation in RLM
How it was run: as §1

[3] = system: UDP-glucuronosyltransferases (UGTs) in rat liver microsomes; experiment: Inhibition of 4-MU glucuronidation assay in RLM; conditions: for fold more potent inhibition of 4-MU glucuronidation with RLM than with RKM: ratio of IC50 RKM/RLM
[4] = system: UDP-glucuronosyltransferases (UGTs) in rat kidneys microsomes; experiment: Kinetic analysis for 4-MU glucuronidation in RKM
How it was run: (§2)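 Microsomes from livers or kidneys of untreated male Sprague-Dawley rats. Protein was 0.1 mg mL–1 (RLM) or 0.125 mg mL–1 (RKM), pre-treated on ice for 5 min with Triton X-100 (0.1 μL mg–1 RLM; 0.2 μL mg–1 RKM), in Tris-HCl pH 7.4 with MgCl2. 4-MU ranged 0-10 mM. After 5 min at 37°C, UDPGA started the 15-min reaction, stopped with TCA. 4-MUG was measured by C18 HPLC-UV at 316 nm. Km and Vmax came from a Michaelis-Menten fit.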

[5] = system: UDP-glucuronosyltransferases (UGTs) in rat liver microsomes; experiment: Kinetic analysis for 4-MU glucuronidation in RLM
How it was run: as §2

[6] = read-out: Km of p-NP glucuronidation, Michaelis-Menten

Km [1, 6]: 857 ± 68.3 µM
Km [2, 6]: 860 ± 86.8 µM
SMILES: O=[N+]([O-])c1ccc(O)cc1 [p-NP, p-nitrophenol]
Vmax of p-NP glucuronidation ([1]; Michaelis-Menten): 9.320 ± 1.11 nmol min^–1 mg^–1
Vmax of p-NP glucuronidation ([2]; Michaelis-Menten): 43.04 ± 1.64 nmol min^–1 mg^–1

fold higher IC50 in comparison with vanillin, 4-MU UGT inhibition ([3]; RLM): 120 fold
fold more potent inhibition of 4-MU glucuronidation with RLM than with RKM [3]: 1.2 fold
SMILES: COc1cc(C=O)cc(OC)c1O [Syringaldehyde]

fold more potent inhibition of 4-MU glucuronidation with RLM than with RKM [3]: 2.6 fold
SMILES: COc1cc(C=O)ccc1O [Vanillin]

Km ([4]; read-out: Km of 4-MU glucuronidation, Michaelis-Menten): 101 ± 6 µM
Km ([5]; read-out: Km of 4-MU glucuronidation, Michaelis-Menten, no inhibitor): 104 ± 20 µM
SMILES: Cc1cc(=O)oc2cc(O)ccc12 [4-MU, 4-methylumbelliferone]
Vmax of 4-MU glucuronidation ([4]; Michaelis-Menten): 12.01 ± 0.12 nmol min^–1 mg^–1
Vmax of 4-MU glucuronidation ([5]; Michaelis-Menten, no inhibitor): 27.87 ± 1.08 nmol min^–1 mg^–1
